Experimental data reported in ChEMBL document CHEMBL1138202, “Tricyclic pyrazoles. 4. Synthesis and biological evaluation of analogues of the robust and selective CB2 cannabinoid ligand 1-(2',4'-dichlorophenyl)-6-methyl-N-piperidin-1-yl-1,4-dihydroindeno[1,2-c]pyrazole-3-carboxamide” (J Med Chem, 2006).

Experiments:
Cannabinoid receptor 1 = Cannabinoid receptor 1 (Mus musculus, UniProt P47746); test: Displacement of [3H]CP-55940 from CD1 mouse brain CB1 receptor; type: tissue-based
Outline: (§1)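 Male CD-1 mouse brain (minus cerebellum) for CB1 or spleen for CB2, homogenised in ice-cold TME (50 mM Tris-HCl, 1 mM EDTA, 3.0 mM MgCl2, pH 7.4) and centrifuged to membranes. GF/C filtration, scintillation counting. Triplicate, five independent experiments; sigmoid fit IC50 converted to Ki.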

Cannabinoid receptor 2 = Cannabinoid receptor 2 (Mus musculus, UniProt P47936); test: Displacement of [3H]CP-55940 from CD1 mouse spleen CB2 receptor; type: tissue-based; outline: as §1
Chain of Cannabinoid receptor 2 (P47936 whole entry): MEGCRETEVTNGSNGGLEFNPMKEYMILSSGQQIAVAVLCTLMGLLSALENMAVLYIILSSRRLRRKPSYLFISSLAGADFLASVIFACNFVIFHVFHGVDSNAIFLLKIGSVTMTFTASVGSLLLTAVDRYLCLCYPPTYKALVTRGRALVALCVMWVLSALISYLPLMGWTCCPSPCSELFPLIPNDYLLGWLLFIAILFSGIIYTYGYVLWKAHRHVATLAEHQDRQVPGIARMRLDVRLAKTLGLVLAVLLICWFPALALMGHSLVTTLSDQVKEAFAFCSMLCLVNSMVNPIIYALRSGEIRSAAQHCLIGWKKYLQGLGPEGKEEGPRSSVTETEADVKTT

[1] = biological target: Cannabinoid receptor (Mus musculus) (UniProt P47746+P47936); test: Selectivity for CD1 mouse CB2 receptor over CB1 receptor; type: protein assay
Chain of Cannabinoid receptor (Mus musculus) (P47746 whole entry, looked up): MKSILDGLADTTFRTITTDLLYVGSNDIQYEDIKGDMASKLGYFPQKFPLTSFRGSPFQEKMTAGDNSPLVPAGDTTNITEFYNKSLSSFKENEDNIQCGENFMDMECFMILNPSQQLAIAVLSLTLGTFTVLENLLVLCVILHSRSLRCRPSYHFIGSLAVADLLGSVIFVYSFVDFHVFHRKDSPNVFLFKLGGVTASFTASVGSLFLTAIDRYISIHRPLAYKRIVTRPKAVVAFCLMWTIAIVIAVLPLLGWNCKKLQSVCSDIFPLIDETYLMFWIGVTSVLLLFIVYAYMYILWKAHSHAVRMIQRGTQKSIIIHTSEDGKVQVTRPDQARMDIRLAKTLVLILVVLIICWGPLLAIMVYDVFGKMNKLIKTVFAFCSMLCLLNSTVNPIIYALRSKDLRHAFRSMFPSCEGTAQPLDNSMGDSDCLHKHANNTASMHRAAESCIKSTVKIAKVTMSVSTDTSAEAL
Chain of Cannabinoid receptor (Mus musculus) (P47936 whole entry, looked up): as the sequence (P47936 whole entry) above

[2] = biological target: Cannabinoid receptor 2 (Homo sapiens) (UniProt P34972); test: Intrinsic activity at CB2 receptor assessed as induction of ERK1/2 phosphorylation in HL60 cells at 10 nM after 10 mins relative to control; type: functional, cell-based
Chain of Cannabinoid receptor 2 (Homo sapiens) (P34972 whole entry): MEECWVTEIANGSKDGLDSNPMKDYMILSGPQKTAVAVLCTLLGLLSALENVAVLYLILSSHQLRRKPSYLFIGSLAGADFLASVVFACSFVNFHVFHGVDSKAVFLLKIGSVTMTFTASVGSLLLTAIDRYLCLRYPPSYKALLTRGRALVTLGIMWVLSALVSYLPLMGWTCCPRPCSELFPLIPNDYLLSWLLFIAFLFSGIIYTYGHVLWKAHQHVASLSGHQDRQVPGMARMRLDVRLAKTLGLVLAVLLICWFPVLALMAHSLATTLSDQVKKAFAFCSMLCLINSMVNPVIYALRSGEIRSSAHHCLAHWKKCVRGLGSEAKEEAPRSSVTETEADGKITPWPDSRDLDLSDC
Outline: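 HL-60 cells in RPMI 1640 with 10% heat-inactivated FBS, 37 °C, 5% CO2, used at 80% confluency. Compounds in medium with 1% DMSO added to the cell suspension for 10 min. Lysates western blotted with anti-phospho-MAPK 1/2 and read by chemiluminescence. Phospho-ERK 1/2 given as mean percentage of vehicle from five separate experiments.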

Chain of Cannabinoid receptor 1 (P47746 whole entry): as the sequence (P47746 whole entry, looked up) above

Cc1ccc2c(c1)Cc1c(C(=O)NNc3ccccc3)nn(-c3ccc(Cl)cc3Cl)c1-2
Ki (Cannabinoid receptor 1): 2280 nM
Ki (Cannabinoid receptor 2): 63 nM
Ratio Ki [1]: 36

Cc1ccc2c(c1)Cc1c(C(=O)NN3CCCCC3)nn(-c3ccc(Cl)cc3Cl)c1-2
Ki (Cannabinoid receptor 1): 363 nM
Ki (Cannabinoid receptor 2): 0.037 nM
Activity ([2]; HL-60): 83%
Activity ([2]; HL-60, filed as agonist): Agonist
Ratio Ki [1]: 9810

Cc1ccc2c(c1)Cc1c(C(=O)Nc3ccc(Cl)cc3)nn(-c3ccc(Cl)cc3Cl)c1-2
Ki (Cannabinoid receptor 1): > 10000 nM
Ki (Cannabinoid receptor 2): 177 nM

Cc1ccc2c(c1)Cc1c(C(=O)Nc3ccccc3)nn(-c3ccc(Cl)cc3Cl)c1-2
Ki (Cannabinoid receptor 1): 2410 nM
Ki (Cannabinoid receptor 2): 32.8 nM
Activity ([2]; HL-60): 125%
Activity ([2]; HL-60, filed as agonist): Agonist
Ratio Ki [1]: 73

Cc1ccc2c(c1)Cc1c(C(=O)Nc3ccc(C(F)(F)F)cc3)nn(-c3ccc(Cl)cc3Cl)c1-2
Ki (Cannabinoid receptor 1): > 10000 nM
Ki (Cannabinoid receptor 2): > 5000 nM

COc1ccc(NC(=O)c2nn(-c3ccc(Cl)cc3Cl)c3c2Cc2cc(C)ccc2-3)cc1
Ki (Cannabinoid receptor 1): > 10000 nM
Ki (Cannabinoid receptor 2): 114 nM

Cc1ccc2c(c1)Cc1c(C(=O)NNc3ccc(Cl)cc3)nn(-c3ccc(Cl)cc3Cl)c1-2
Ki (Cannabinoid receptor 1): > 10000 nM
Ki (Cannabinoid receptor 2): > 5000 nM

Cc1ccc2c(c1)Cc1c(C(=O)Nc3ccc(F)cc3)nn(-c3ccc(Cl)cc3Cl)c1-2
Ki (Cannabinoid receptor 1): > 5000 nM
Ki (Cannabinoid receptor 2): 61 nM

Cc1ccc(Cn2nc(C(=O)N[C@@H]3C(C)(C)[C@@H]4CC[C@@]3(C)C4)cc2-c2ccc(Cl)c(C)c2)cc1
Ratio Ki [1]: 250

Cc1cc2c(cc1Cl)-c1c(c(C(=O)NN3CCCCC3)nn1-c1ccc(Cl)cc1Cl)C2
Ki (Cannabinoid receptor 2): 200 nM
Ratio Ki [1]: 4.6

CCCCCCC(C)(C)c1ccc(C2CC(O)CC[C@H]2CCCO)c(O)c1 (single isomer, unassigned) [CP-55940]
Ki (Cannabinoid receptor 1): 1.5 nM
Ki (Cannabinoid receptor 2): 1.11 nM

O=C(NN1CCCCC1)c1nn(-c2ccc(Cl)cc2Cl)c2c1Cc1cc(Cl)ccc1-2
Activity ([2]; HL-60): 65%
Activity ([2]; HL-60, filed as agonist): Agonist
Ratio Ki [1]: 6030

Cc1ccc(NC(=O)c2nn(-c3ccc(Cl)cc3Cl)c3c2Cc2cc(C)ccc2-3)cc1
Ki (Cannabinoid receptor 1): > 5000 nM
Ki (Cannabinoid receptor 2): 74 nM

Cc1ccc2c(c1)Cc1c(C(=O)NC3CCCCC3)nn(-c3ccc(Cl)cc3Cl)c1-2
Ki (Cannabinoid receptor 1): 900 nM
Ki (Cannabinoid receptor 2): 7.6 nM
Activity ([2]; HL-60): 61.3%
Activity ([2]; HL-60, filed as agonist): Agonist
Ratio Ki [1]: 118

Cc1ccc2c(c1)Cc1c(C(=O)NNc3ccc([N+](=O)[O-])cc3)nn(-c3ccc(Cl)cc3Cl)c1-2
Ki (Cannabinoid receptor 1): 4500 nM
Ki (Cannabinoid receptor 2): 2120 nM
Ratio Ki [1]: 2

Cc1cc2c(cc1Cl)Cc1c(C(=O)NN3CCCCC3)nn(-c3ccc(Cl)cc3Cl)c1-2
Ratio Ki [1]: 14

Cc1ccc2c(c1)Cc1c(C(=O)Nc3ccc(Cl)cc3Cl)nn(-c3ccc(Cl)cc3Cl)c1-2
Ki (Cannabinoid receptor 1): 2630 nM
Ki (Cannabinoid receptor 2): > 5000 nM

COc1ccc(NNC(=O)c2nn(-c3ccc(Cl)cc3Cl)c3c2Cc2cc(C)ccc2-3)cc1
Ki (Cannabinoid receptor 1): > 5000 nM
Ki (Cannabinoid receptor 2): 3000 nM

Cc1ccc2c(c1)Cc1c(C(=O)Nc3ccc(Cl)c(Cl)c3)nn(-c3ccc(Cl)cc3Cl)c1-2
Ki (Cannabinoid receptor 1): > 10000 nM
Ki (Cannabinoid receptor 2): > 10000 nM

Cc1cc2c(cc1Cl)-c1c(c(C(=O)NC3CCCCC3)nn1-c1ccc(Cl)cc1Cl)C2
Ratio Ki [1]: 33
